# Results as given in ChEMBL document CHEMBL1123757, “Selective thromboxane synthetase inhibitors and antihypertensive agents. New derivatives of 4-hydrazino-5H-pyridazino[4,5-b]indole, 4-hydrazinopyridazino[4,5-a]indole, and related compounds” (J Med Chem, 1987).
# Legend:
# [1] = target: T1, Thromboxane-A synthase (Homo sapiens) (UniProt P24557); assay: Effect on thromboxane synthetase activity on in vitro platelet aggregation induced by AA at 10e -5 M expressed as percent […] in TXB2; type: functional
# T1 sequence (whole entry): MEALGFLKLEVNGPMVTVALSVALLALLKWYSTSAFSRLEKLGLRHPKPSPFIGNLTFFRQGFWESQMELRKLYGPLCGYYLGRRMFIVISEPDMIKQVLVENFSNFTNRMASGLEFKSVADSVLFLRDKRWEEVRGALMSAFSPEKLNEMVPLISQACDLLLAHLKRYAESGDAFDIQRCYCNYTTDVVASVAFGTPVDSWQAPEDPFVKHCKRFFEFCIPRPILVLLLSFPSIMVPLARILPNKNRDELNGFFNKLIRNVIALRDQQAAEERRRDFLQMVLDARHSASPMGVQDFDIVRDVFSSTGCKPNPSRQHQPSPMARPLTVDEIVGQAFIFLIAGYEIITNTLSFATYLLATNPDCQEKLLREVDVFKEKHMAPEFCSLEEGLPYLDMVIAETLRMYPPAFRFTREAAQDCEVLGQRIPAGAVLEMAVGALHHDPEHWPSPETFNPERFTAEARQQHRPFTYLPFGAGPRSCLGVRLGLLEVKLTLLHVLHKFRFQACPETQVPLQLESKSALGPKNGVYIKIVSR
# Outline: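 Human citrated PRP adjusted to 200 000 […], compound at 10^-5 M final in saline/10% ethylene glycol, incubated at 37 °C. Aggregation induced with arachidonic acid 0.6 mM and read by Born absorbance aggregometry. PGE2 and TXB2 in the aggregated samples measured by radioimmunoassay. n = 5.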
# Cavia porcellus [2] = assay: Ex vivo inhibition of platelet aggregation induced by AA at 50 mg/kg; No significance; type: functional, organism-based; parameters: dose 50 mg/kg
# Outline: (§1)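 Fasted male or female guinea pigs (250–300 g, five per group) dosed orally in normal saline or saline with 0.2% (carboxymethyl)cellulose/1.0% Tween 80; controls given vehicle. Under ether, cardiac blood collected into 3.8% citrate. PRP adjusted to […] and aggregation induced by ADP (second wave) or AA, read by absorbance aggregometry. PGE2 and TXB2 measured by RIA.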
# Rattus norvegicus [3] = assay: Antihypertensive activity in spontaneously hypertensive rats (SHR) measured by percentage fall in cardiac rhythm (CR) at 1 mg/kg administered intraperitoneally at 5 h;No significance; type: functional, organism-based; parameters: dose 1 mg/kg; details: Heart
# Outline: (§2)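 Unanesthetized Okamoto-strain SHR, male and female, 8 weeks old, 300–350 g, systolic pressure ≥190 mmHg, heart rate 400–650 beats/min; five animals per dose. Given ip at 2.5 mL/kg, dissolved or suspended in normal saline or saline with 0.2% (carboxymethyl)cellulose and 1.0% Tween 80. Tail AP and CR recorded by mechanical transduction at set times; reported as percentage fall from control.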
# Rattus norvegicus [4] = assay: Antihypertensive activity in spontaneously hypertensive rats (SHR) measured by percentage fall in cardiac rhythm (CR) at 25 mg/kg administered perorally at 1 h;No significance; type: functional, organism-based; parameters: dose 25 mg/kg; details: Heart
# Outline: (§3)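 Conscious SHR (Okamoto strain), 8 weeks old, male and female, 300–350 g, systolic BP ≥190 mmHg, CR 400–650 beats/min. Given ip or po at 2.5 mL/kg in normal saline or saline with 0.2% (carboxymethyl)cellulose and 1.0% Tween 80. Tail AP and CR recorded by mechanical transduction at 1, 3, 5 and 24 h, five animals per dose. Effect expressed as % fall versus control.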
# Rattus norvegicus [5] = assay: Antihypertensive activity in spontaneously hypertensive rats (SHR) measured by percentage fall in cardiac rhythm (CR) at 25 mg/kg administered perorally at 24 h;No significance; type: functional, organism-based; parameters: dose 25 mg/kg; details: Heart; outline: as §3
# Rattus norvegicus [6] = assay: Percent increase in cardiac rhythm, directly measured on carotid (iv on the jugular vein) of spontaneously hypertensive rats at 1 mg/kg after 120 minutes;No significance; type: functional, organism-based; parameters: dose 1 mg/kg; details: Heart
# Outline: (§4)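 Anesthetized (sodium pentobarbital, 70 mg/kg) male and female Okamoto SHR, 8 weeks old, 300–350 g. Given iv into the jugular vein in normal saline. Arterial pressure and cardiac rhythm are recorded directly from the carotid by polygraph at set times after dosing. Each is expressed as percent change from the pre-dose control value.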
# Rattus norvegicus [7] = assay: Percent increase in cardiac rhythm, directly measured on carotid (iv on the jugular vein) of spontaneously hypertensive rats at 1 mg/kg after 180 minutes;No significance; type: functional, organism-based; parameters: dose 1 mg/kg; details: Heart; outline: as §4
# Rattus norvegicus [8] = assay: Percent increase in cardiac rhythm, directly measured on carotid (iv on the jugular vein) of spontaneously hypertensive rats at 1 mg/kg after 240 minutes;No significance; type: functional, organism-based; parameters: dose 1 mg/kg; details: Heart; outline: as §4
# Rattus norvegicus [9] = assay: Percent increase in cardiac rhythm, directly measured on carotid (iv on the jugular vein) of spontaneously hypertensive rats at 1 mg/kg after 5 minutes;No significance; type: functional, organism-based; parameters: dose 1 mg/kg; details: Heart; outline: as §4
# Rattus norvegicus [10] = assay: Percent increase in cardiac rhythm, directly measured on carotid (iv on the jugular vein) of spontaneously hypertensive rats at 1 mg/kg after 75 minutes;No significance; type: functional, organism-based; parameters: dose 1 mg/kg; details: Heart; outline: as §4
# Rattus norvegicus [11] = assay: Antihypertensive activity in spontaneously hypertensive rats (SHR) measured by percentage fall in cardiac rhythm (CR) at 25 mg/kg administered intraperitoneally at 24 h;No significance; type: functional, organism-based; parameters: dose 25 mg/kg; details: Heart; outline: as §2
# Cavia porcellus [12] = assay: Ex vivo inhibition of platelet aggregation induced by ADP-II at 30 mg/kg; No significance; type: functional, organism-based; parameters: dose 30 mg/kg; outline: as §1
# Cavia porcellus [13] = assay: Ex vivo inhibition of platelet aggregation induced by ADP-II at 50 mg/kg; No significance; type: functional, organism-based; parameters: dose 50 mg/kg; outline: as §1
# Rattus norvegicus [14] = assay: Antihypertensive activity in spontaneously hypertensive rats (SHR) measured by percentage fall in arterial pressure (AP) at 1 mg/kg administered intraperitoneally at 5 h;No significance significance; type: functional, organism-based; parameters: dose 1 mg/kg; details: Artery; outline: as §2
# Rattus norvegicus [15] = assay: Antihypertensive activity in spontaneously hypertensive rats (SHR) measured by percentage fall in cardiac rhythm (CR) at 1 mg/kg administered intraperitoneally at 24 h;No significance; type: functional, organism-based; parameters: dose 1 mg/kg; details: Heart; outline: as §2
# Cavia porcellus [16] = assay: Ex vivo inhibition of platelet aggregation induced by AA at 30 mg/kg; No significance; type: functional, organism-based; parameters: dose 30 mg/kg; outline: as §1
# Rattus norvegicus [17] = assay: Antihypertensive activity in spontaneously hypertensive rats (SHR) measured by percentage fall in arterial pressure (AP) at 1 mg/kg administered intraperitoneally at 24 h;No significance; type: functional, organism-based; parameters: dose 1 mg/kg; details: Artery; outline: as §2
# Homo sapiens [18] = species on record: Homo sapiens; assay: In vitro inhibition of platelet aggregation induced by […] (PRP incubated for 5 minutes at 37 degree C) at 10e-5 M;NS means no significance; type: functional
# Rattus norvegicus [19] = assay: Antihypertensive activity in spontaneously hypertensive rats (SHR) measured by percentage fall in arterial pressure (AP) at 25 mg/kg administered intraperitoneally at 3 h;No significance; type: functional, organism-based; parameters: dose 25 mg/kg; details: Artery; outline: as §2
# Rattus norvegicus [20] = assay: Antihypertensive activity in spontaneously hypertensive rats (SHR) measured by percentage fall in arterial pressure (AP) at 25 mg/kg administered intraperitoneally at 5 h;No significance; type: functional, organism-based; parameters: dose 25 mg/kg; details: Artery; outline: as §2
# Rattus norvegicus [21] = assay: Antihypertensive activity in spontaneously hypertensive rats (SHR) measured by percentage fall in cardiac rhythm (CR) at 25 mg/kg administered intraperitoneally at 1 h; type: functional, Heart; details: route intraperitoneal; outline: as §2
# Homo sapiens [22] = species on record: Homo sapiens; assay: In vitro inhibition of platelet aggregation induced by AA (PRP incubated for 60 minutes at 37 degree C) at 10e-5 M;NS means no significance; type: functional
# Outline: (§5)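 Human venous blood anticoagulated with 3.8% sodium citrate (1:9). PRP from centrifugation at 800 rpm for 10 min at room temperature. Count adjusted with PPP to […]. Compound in saline with 10% ethylene glycol is added to PRP and incubated at 37 °C before the agonist. Agonists: ADP 2×10^-5 M, AA 0.6 mM, PGH2 2.8 μM, adrenaline 0.6 μM. Born absorbance aggregometry; n = 5.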
# Homo sapiens [23] = species on record: Homo sapiens; assay: In vitro inhibition of platelet aggregation induced by ADP-II (PRP incubated for 5 minutes at 37 degree C) at 10e-5 M;No significance; type: functional; outline: as §5
# Homo sapiens [24] = species on record: Homo sapiens; assay: In vitro inhibition of platelet aggregation induced by ADP-II (PRP incubated for 60 minutes at 37 degree C) at 10e-5 M; type: functional; details: 1 h; outline: as §5
# Rattus norvegicus [25] = assay: Antihypertensive activity in spontaneously hypertensive rats (SHR) measured by percentage fall in cardiac rhythm (CR) at 25 mg/kg administered intraperitoneally at 3 h;No significance; type: functional, organism-based; parameters: dose 25 mg/kg; details: Heart; outline: as §3
# Rattus norvegicus [26] = assay: Antihypertensive activity in spontaneously hypertensive rats (SHR) measured by percentage fall in cardiac rhythm (CR) at 25 mg/kg administered intraperitoneally at 5 h;No significance; type: functional, organism-based; parameters: dose 25 mg/kg; details: Heart; outline: as §3
# Rattus norvegicus [27] = assay: Antihypertensive activity in spontaneously hypertensive rats (SHR) measured by percentage fall in arterial pressure (AP) at 25 mg/kg administered intraperitoneally at 1 h;No significance; type: functional, organism-based; parameters: dose 25 mg/kg; details: Artery; outline: as §2
# Rattus norvegicus [28] = assay: Antihypertensive activity in spontaneously hypertensive rats (SHR) measured by percentage fall in arterial pressure (AP) at 25 mg/kg administered intraperitoneally at 24 h;No significance; type: functional, organism-based; parameters: dose 25 mg/kg; details: Artery; outline: as §2
smiles,measurement,setting,value
COc1ccc2[nH]c3c(NN)nncc3c2c1,inhibition,[1],40%
same,inhibition,Cavia porcellus [2],No significant values
same,Decrease in CR,Rattus norvegicus [3],No significant values
same,Decrease in CR,Rattus norvegicus [4],No significant values
same,Decrease in CR,Rattus norvegicus [5],No significant values
same,Increase,Rattus norvegicus [6],No significant values
same,Increase,Rattus norvegicus [7],No significant values
same,Increase,Rattus norvegicus [8],No significant values
same,Increase,Rattus norvegicus [9],No significant values
same,Increase,Rattus norvegicus [10],No significant values
same,Decrease in CR,Rattus norvegicus [11],No significant values
same,inhibition,Cavia porcellus [12],No significant values
same,inhibition,Cavia porcellus [13],No significant values
same,Decrease in AP,Rattus norvegicus [14],No significant values
same,Decrease in AP,Rattus norvegicus [15],No significant values
same,inhibition,Cavia porcellus [16],No significant values
same,Decrease in AP,Rattus norvegicus [17],No significant values
CCOc1ccc2[nH]c3c(O)nncc3c2c1,inhibition,Homo sapiens [18],no significance
same,inhibition,Rattus norvegicus [19],No significant values
same,Decrease in CR,Rattus norvegicus [20],No significant values
same,Decrease in CR,Rattus norvegicus [21],6%
same,inhibition,Homo sapiens [22],No significant values
same,inhibition,Homo sapiens [23],No significant values
same,inhibition at 10 µM,Homo sapiens [24],100%
same,Decrease in CR,Rattus norvegicus [11],No significant values
same,Decrease in CR,Rattus norvegicus [25],No significant values
same,Decrease in AP,Rattus norvegicus [26],No significant values
same,Decrease in AP,Rattus norvegicus [27],No significant values
same,Decrease in AP,Rattus norvegicus [28],No significant values
